Reference: ChEMBL document CHEMBL2440049, “A structurally simplified analogue of geldanamycin exhibits neuroprotective activity” (ACS Med Chem Lett, 2013)
The source made the active and inactive calls. No cut-off for these calls is given here.

How the values were obtained:
[1] = Cytotoxicity against human Friedreich's ataxia lymphocytes at 0.05 to 0.25 uM after 48 hrs by WST-1 assay
[2] = tested on: BT-474; experiment: Cytotoxicity against human BT474 cells at 0.05 to 0.25 uM after 48 hrs by WST-1 assay; type: cell-based; settings: bt-474, 48 h
[3] = Cytoprotective activity in human Friedreich's ataxia lymphocytes assessed as reduction in DEM-induced oxidative stress at 0.1 uM preincubated for 16 hrs prior to DEM-stimulation measured after 6 hrs by trypan blue exclusion assay relative to untreated control; type: functional; parameters: scale not given: the % may be the effect or the level left
Summary of the method: (§1)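 FRDA lymphocytes treated with compound at 0.1–5 μM, then oxidatively stressed with diethyl maleate to deplete glutathione. Viability set to 100% for untreated cells. Mean ± SEM of three independent experiments run in duplicate.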

[4] = Cytoprotective activity in human Friedreich's ataxia lymphocytes assessed as reduction in DEM-induced oxidative stress at 0.5 uM preincubated for 16 hrs prior to DEM-stimulation measured after 6 hrs by trypan blue exclusion assay relative to untreated control; type: functional; parameters: scale not given: the % may be the effect or the level left; summary of the method: as §1
[5] = Cytoprotective activity in human Friedreich's ataxia lymphocytes assessed as reduction in DEM-induced oxidative stress at 2.5 uM preincubated for 16 hrs prior to DEM-stimulation measured after 6 hrs by trypan blue exclusion assay relative to untreated control; type: functional; parameters: scale not given: the % may be the effect or the level left; summary of the method: as §1
[6] = Cytoprotective activity in human Friedreich's ataxia lymphocytes assessed as reduction in DEM-induced oxidative stress at 5 uM preincubated for 16 hrs prior to DEM-stimulation measured after 6 hrs by trypan blue exclusion assay relative to untreated control; type: functional; parameters: scale not given: the % may be the effect or the level left; summary of the method: as §1
[7] = Cytotoxicity against DEM-stimulated human Friedreich's ataxia lymphocytes assessed as effect on intracellular glutathione concentration at 1 to 10 uM; type: cell-based
[8] = species on record: Homo sapiens; experiment: Antioxidant activity in human Friedreich's ataxia lymphocytes assessed as suppression of DEM-induced lipid peroxidation after overnight incubation by flow cytometric analysis; type: functional
Summary of the method: (§2)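 FRDA lymphocytes treated with compound at 1, 5 or 10 μM, then stressed with DEM. Lipid peroxidation probed with C11-BODIPY581/591; oxidized green fluorescence, median intensity, measured by flow cytometry and compared with untreated control. Results given as % scavenging activity; mean ± SEM, n = 3.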

[9] = species on record: Homo sapiens; experiment: Antioxidant activity in human Friedreich's ataxia lymphocytes assessed as suppression of DEM-induced lipid peroxidation at 10 uM after overnight incubation by flow cytometric analysis relative to untreated control; type: functional; summary of the method: as §2
[10] = species on record: Homo sapiens; experiment: Antioxidant activity in human Friedreich's ataxia lymphocytes assessed as suppression of DEM-induced lipid peroxidation at 5 uM after overnight incubation by flow cytometric analysis relative to untreated control; type: functional; summary of the method: as §2
[11] = species on record: Homo sapiens; experiment: Antioxidant activity in human Friedreich's ataxia lymphocytes assessed as suppression of DEM-induced lipid peroxidation at 1 uM after overnight incubation by flow cytometric analysis relative to untreated control; type: functional; summary of the method: as §2
[12] = target: Heat shock protein HSP 90-beta (Homo sapiens) (UniProt P08238); experiment: Inhibition of HSP90 in human BT474 cells expressing HER2 assessed as increase in HSP90 protein level at 0.5 to 5 uM after 24 hrs by chemiluminescence assay; type: cell-based; settings: BT-474
Heat shock protein HSP 90-beta (Homo sapiens), sequence (P08238 whole entry): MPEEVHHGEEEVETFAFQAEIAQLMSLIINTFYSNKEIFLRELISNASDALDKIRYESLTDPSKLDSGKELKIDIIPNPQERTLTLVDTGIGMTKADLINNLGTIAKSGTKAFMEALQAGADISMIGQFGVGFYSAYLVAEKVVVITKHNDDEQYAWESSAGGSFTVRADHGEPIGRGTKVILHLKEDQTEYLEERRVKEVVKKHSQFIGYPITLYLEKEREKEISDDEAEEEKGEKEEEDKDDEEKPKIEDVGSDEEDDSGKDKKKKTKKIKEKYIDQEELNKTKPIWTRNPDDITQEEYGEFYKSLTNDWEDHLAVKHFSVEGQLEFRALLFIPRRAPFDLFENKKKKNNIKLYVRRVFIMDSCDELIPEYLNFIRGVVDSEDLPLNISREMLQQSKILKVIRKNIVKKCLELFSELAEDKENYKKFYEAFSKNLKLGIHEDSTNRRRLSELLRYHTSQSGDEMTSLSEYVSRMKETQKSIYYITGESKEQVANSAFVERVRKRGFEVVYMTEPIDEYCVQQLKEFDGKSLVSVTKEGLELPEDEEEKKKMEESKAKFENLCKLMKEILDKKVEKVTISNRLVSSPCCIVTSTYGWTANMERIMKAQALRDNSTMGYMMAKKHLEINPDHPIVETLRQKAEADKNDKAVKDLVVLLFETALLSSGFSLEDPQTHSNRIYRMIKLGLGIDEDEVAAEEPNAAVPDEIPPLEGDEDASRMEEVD

[13] = target: Heat shock protein HSP 90-beta (Homo sapiens) (UniProt P08238); experiment: Inhibition of HSP90 in human BT474 cells expressing HER2 assessed as HER2 protein degradation at 0.5 to 25 uM after 24 hrs by chemiluminescence assay; type: cell-based; settings: BT-474
[14] = Cytotoxicity against human Friedreich's ataxia lymphocytes at 5 to 20 uM after 48 hrs by WST-1 assay
[15] = tested on: BT-474; experiment: Cytotoxicity against human BT474 cells at 5 to 20 uM after 48 hrs by WST-1 assay; type: cell-based; settings: bt-474, 48 h
[16] = target: Amyloid-beta precursor protein (Homo sapiens) (UniProt P05067); experiment: Neuroprotective activity in differentiated human SH-SY5Y cells assessed as decrease in amyloid beta (1 to 42)-induced neurotoxicity incubated overnight prior to amyloid beta (1 to 42)-stimulation measured after 48 hrs by WST-1 assay; type: functional, cell-based
Amyloid-beta precursor protein (Homo sapiens), sequence (P05067 whole entry): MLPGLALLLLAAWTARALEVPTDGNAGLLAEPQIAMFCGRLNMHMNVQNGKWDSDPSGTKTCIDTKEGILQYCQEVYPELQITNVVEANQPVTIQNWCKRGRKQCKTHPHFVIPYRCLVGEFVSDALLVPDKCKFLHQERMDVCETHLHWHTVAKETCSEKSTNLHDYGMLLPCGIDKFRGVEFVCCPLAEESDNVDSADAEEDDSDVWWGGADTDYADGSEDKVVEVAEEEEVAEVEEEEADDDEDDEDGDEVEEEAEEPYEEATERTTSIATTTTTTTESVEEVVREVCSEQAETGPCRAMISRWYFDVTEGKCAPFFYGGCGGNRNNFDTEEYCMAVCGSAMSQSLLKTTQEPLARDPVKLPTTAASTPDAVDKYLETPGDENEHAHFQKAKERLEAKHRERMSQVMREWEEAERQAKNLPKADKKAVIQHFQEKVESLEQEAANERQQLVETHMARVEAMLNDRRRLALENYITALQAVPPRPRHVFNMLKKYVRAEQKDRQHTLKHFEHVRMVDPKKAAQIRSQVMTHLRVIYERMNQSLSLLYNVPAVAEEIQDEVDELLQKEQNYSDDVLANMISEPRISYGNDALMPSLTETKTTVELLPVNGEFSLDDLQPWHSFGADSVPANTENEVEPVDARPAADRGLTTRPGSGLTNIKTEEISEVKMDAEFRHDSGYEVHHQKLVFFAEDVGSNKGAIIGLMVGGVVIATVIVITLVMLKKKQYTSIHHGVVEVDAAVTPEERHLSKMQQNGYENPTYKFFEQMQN

[17] = species on record: Homo sapiens; experiment: Cytoprotective activity in DEM-stimulated human Friedreich's ataxia lymphocytes assessed as cells with intact mitochondrial membrane potential at 5 uM preincubated for 16 hrs prior to DEM-stimulation measured after 140 mins by TMRM dye-based flow cytometric analysis (reference value: 92%); type: functional
[18] = species on record: Homo sapiens; experiment: Antioxidant activity in human Friedreich's ataxia lymphocytes assessed as suppression of DEM-induced ROS production preincubated for 16 hrs prior to DEM-stimulation measured after 80 mins by flow cytometric analysis; type: functional
Summary of the method: (§3)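 FRDA lymphocytes pretreated 16 h with compound (5 and 10 μM), then 5 mM diethyl maleate for 80 min to deplete glutathione. Cells washed, resuspended in PBS with 20 mM glucose, loaded with 10 μM DCFH-DA for 20 min. DCF fluorescence read by flow cytometry, 488 nm excitation, 530 ± 15 nm emission, 10,000 events. Expressed as % ROS scavenging; mean ± SEM, n = 3.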

[19] = species on record: Homo sapiens; experiment: Cytoprotective activity in human Friedreich's ataxia lymphocytes assessed as reduction in DEM-induced oxidative stress preincubated for 16 hrs prior to DEM-stimulation measured after 6 hrs by trypan blue exclusion assay; type: functional; summary of the method: as §1
[20] = species on record: Homo sapiens; experiment: Cytoprotective activity in BSO-stimulated human Friedreich's ataxia fibroblasts assessed as preservation of mitochondrial membrane potential at 5 uM after 12 hrs by JC-1 dye-based Zeiss fluorescent microscopic analysis
[21] = species on record: Homo sapiens; experiment: Antioxidant activity in human Friedreich's ataxia lymphocytes assessed as suppression of DEM-induced ROS production at 5 to 10 uM preincubated for 16 hrs prior to DEM-stimulation measured after 80 mins by flow cytometric analysis; type: functional; summary of the method: as §3

| SMILES | Activity [3] [%] | Activity [4] [%] | Activity [5] [%] | Activity [6] [%] | Activity [8] | Activity [9] [%] | Activity [10] [%] | Activity [11] [%] | Activity [17] [%] | Activity [21] | also measured |
| --- | --- | --- | --- | --- | --- | --- | --- | --- | --- | --- | --- |
| COC1=C2C[C@@H](C)C[C@H](OC)[C@H](O)[C@@H](C)/C=C(\C)[C@H](OC(N)=O)[C@@H](OC)/C=C\C=C(/C)C(=O)NC(=CC1=O)C2=O [GELDANAMYCIN] |  |  |  |  |  |  |  |  |  |  | Activity [1]: Toxic; Activity [2]: Toxic |
| COC1=C2CCCCCCCCCCCCCCCNC(=CC1=O)C2=O | 36 | 69 | 83 | 92 | Dose-dependent effect | 83 | 72 | 29 | 80 |  | Activity [7]: Non-toxic; inhibition [12]: inactive; inhibition [13]: inactive; Activity [14]: Non-toxic; Activity [15]: Non-toxic; Activity [16]: Dose-dependent effect; Activity [18]: Dose-dependent effect; Activity [19]: Dose-dependent effect; Activity [20]: Active |
| CCCCCCCCCCCCCC1=C(O)C(=O)C=C(NCCCCCC)C1=O | 18 | 22 | 43 | 65 |  | 38 | 27 | 2 | 43 | Active |  |
| CCCCCCCCCCCCCC1=C(OC)C(=O)C=C(NCCCCCC)C1=O | 20 | 50 | 66 | 80 | Dose-dependent effect | 70 | 61 | 14 | 56 | Active |  |
